Screens deposited in PubChem BioAssay by several laboratories.
UPR XBP1 act = activators of adaptive arm of unfolded protein response (XBP1) | activation, % at 20 µM | 0.33% of 330,000 active | CHO-XBP1 luciferase reporter, IRE1-XBP1 UPR activation, luminescence; percent of tunicamycin response, DMSO as zero | AID 463104;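 active = versus positive control, 20 µM dose yields 30% or more activation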
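assay system = CHO-XBP1 luciferase reporter cells | amount = 1000 cells/well | buffer or medium = F12 plus 10% FBS | compound dosing = single point, 20 µM final compound, 1% DMSO | incubation = 16-18 h cell attachment at 37 °C, then 6 h compound exposure | detection = Steady-Glo luminescence read | controls = tunicamycin 10 µg/mL and vehicle-only wells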
ABHD5 PLIN5 PPI = blocks binding of human ABHD5 to perilipin-5. Q00G26+Q8WTS1. Split G. princeps luciferase complementation, luminescence, 4 h. inhibition, % at 4 µM. 0.78% of 360,000 active. AID 602281;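 active = inhibition above the mean inhibition across every tested compound plus 3 SD, cut at about 22% in these data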
Exocytosis inh = lytic granule exocytosis inhibition; 0.66% of 360,000 active; inhibition, % at 10 µM; AID 651702; TALL-104 LAMP-1 surface exposure, flow cytometry; cells stimulated with thapsigargin and PMA;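 active = inhibition above about 55%, limit read from the data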
CHOP UPR activ = activators of apoptotic arm of unfolded protein response (CHOP); CHO-CHOP luciferase reporter, UPR activation, luminescence; percent of tunicamycin response over DMSO baseline; activation, % at 10 µM; 0.34% of 330,000 active;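 active = at 10 µM dose, activation of 40% or more, normalized to positive control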
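Assay system: CHO cells with stable CHOP pathway luciferase reporter; Buffer or medium: F12 plus 10% serum; Times: 16-18 h cell attachment, then 6 h compound exposure, 37 °C; Signal: luciferase luminescence; Read-out basis: percent activation relative to tunicamycin control; Control set: tunicamycin high control, DMSO low control.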
Mdm2-MdmX inh = disrupts the human Mdm2-MdmX interaction; O15151+Q00987; SaOS-2 split-luciferase Mdm2/MdmX complementation, luminescence; inhibition, % at 8 µM; 3% of 330,000 active; AID 485346;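 active = inhibition of at least 50% at 8 µM in the primary screen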
Granule exo CP1 = blocks lytic granule exocytosis; shares compounds with Exocytosis inh; TALL-104 cells, LAMP-1 externalization, flow cytometry; stimulated with PMA plus thapsigargin; inhibition, % at 10 µM; 11% of 1,500 active; in the data active = inhibition above about 60%
Of the large screens only hits and unclear results are named; the others gave an inactive call (follow-up assays come after a bar, where shown). Most compounds without a hit are left out; they make up all but 4% or so of the library.

COC(=O)COc1cc2ccccc2cc1C(=O)Nc1ccccc1	none
C=CCOc1ccccc1CN1CCN(CCc2ccccc2)C(CCO)C1 (configuration not stated)	Exocytosis inh 58 | Granule exo CP1 inactive
O=C(Nc1ccc2c(c1)OCO2)c1cccc2c1C(=O)N(Cc1cccnc1)C2	none
C[C@H](CO)N1C[C@H](C)[C@@H](CN(C)S(=O)(=O)c2ccc(F)cc2)Oc2c(NC(=O)c3ccncc3)cccc2C1=O	Exocytosis inh 92 (no result: UPR XBP1 act, CHOP UPR activ, Mdm2-MdmX inh) | Granule exo CP1 inactive
Cc1cc2nc(-c3ccco3)c(Cc3cccc(Cl)c3)n2c(C)c1Br	ABHD5 PLIN5 PPI 26, Exocytosis inh 73 (no result: UPR XBP1 act, CHOP UPR activ, Mdm2-MdmX inh) | Granule exo CP1 inactive
CCOC(=O)C1(Cc2ccccc2)CCCN(C2CCCC2)C1 (configuration not stated)	Exocytosis inh 59 | Granule exo CP1 inactive
C#CCn1c(=NC(=O)CN2C(=O)CCC2=O)sc2cccc(C)c21	none
O=C(O)c1cc(NS(=O)(=O)c2ccc3ccccc3c2)ccc1O	none
COc1ccc(C(=O)COC(=O)C2CCCN2C(=O)C23CC4CC(CC(C4)C2)C3)cc1 (configuration not stated)	none
Cc1cc(C(=O)OC(C)C(=O)NC2CCCCC2)c(C)o1 (configuration not stated)	none
COc1ccc(NC(=S)NNC(=O)C(C)n2nc(C)c([N+](=O)[O-])c2C)cc1 (configuration not stated)	none
CCOc1ccccc1CN1CCN(CCCc2ccccc2)CC1CCO (configuration not stated)	Exocytosis inh 63 | Granule exo CP1 inactive
C[C@H](O)[C@@H]1CN2CCc3c([nH]c4ccc(-c5ccc6c(c5)OCO6)cc34)[C@@H]2C[C@@H]1N(C)C(=O)Nc1ccc(F)cc1	Exocytosis inh 65 (no result: UPR XBP1 act, CHOP UPR activ, Mdm2-MdmX inh) | Granule exo CP1 inactive
Cc1cc(C)c(CN2CCN(CCCn3cnc(C(=O)Nc4ccc(C)c(C)c4)n3)CC2)c(C)c1	Exocytosis inh 57 (no result: UPR XBP1 act, CHOP UPR activ, Mdm2-MdmX inh) | Granule exo CP1 inactive
CNC[C@H]1Oc2c(NS(=O)(=O)c3cccs3)cccc2C(=O)N([C@H](C)CO)C[C@@H]1C	Exocytosis inh 77 | Granule exo CP1 inactive
COc1ccc(C[C@H]2CN3C(=NC[C@@H]3C(C)C)N2CCNC(=O)CCC2CCCCC2)cc1	none
COc1ccc(-c2c(C)oc3c(CN4CCCCC4C)c(O)ccc3c2=O)cc1 (configuration not stated)	none
CN(C)CCN(C(=O)c1ccc2ccccc2c1)c1nc2c(F)cc(F)cc2s1	none
CC(=O)Nc1cccc(-c2ccnc3c2CC(C(=O)NCCC(F)(F)F)O3)c1 (configuration not stated)	none (no result: UPR XBP1 act, CHOP UPR activ, Mdm2-MdmX inh)
CC(=O)Nc1ccc(Nc2nc(-c3sc(C)nc3C)cs2)cc1	none
Cc1ccc(Cl)cc1N1CCN(S(=O)(=O)c2cccc(S(=O)(=O)N3CCCC3)c2)CC1	Exocytosis inh 77 | Granule exo CP1 inactive
CSc1nc(C(C)C)ccc1CNC(=O)CC(C)c1ccccc1 (configuration not stated)	Exocytosis inh 63 | Granule exo CP1 inactive
Cc1cc(C)n(CCc2nc(-c3ccc(C)o3)cs2)n1	Exocytosis inh 68 | Granule exo CP1 inactive
COC(=O)c1ccc(N2CCN(C)CC2)c(NC(=O)c2sc3ccccc3c2Cl)c1	Exocytosis inh 78 (no result: UPR XBP1 act, CHOP UPR activ, Mdm2-MdmX inh) | Granule exo CP1 91
CCCCC[C@H](C)N1C[C@@H](COCc2ccccc2)Oc2cc(N3CC[C@H](N(C)C)C3)ccc2S1(=O)=O	Exocytosis inh 75 (no result: UPR XBP1 act, CHOP UPR activ, Mdm2-MdmX inh) | Granule exo CP1 inactive
CCc1cc2c3c(c1)C(C)CC(C)(C)N3C(=O)C2=O (configuration not stated)	none
CCC(C(=O)n1cccc1C#N)c1ccccc1C (configuration not stated)	Exocytosis inh 70 | Granule exo CP1 inactive
COC(=O)c1ccc2c(=O)n(CC3CCCO3)c(SCC(=O)Nc3ccccc3OC)nc2c1 (configuration not stated)	none
O=C(Nc1ncc(Cc2ccccc2Cl)s1)c1ccc([N+](=O)[O-])cc1	none
CS(=O)(=O)c1ccc(N)cc1	none
CCOc1ccccc1NC(=O)c1cc(S(=O)(=O)NCc2ccco2)ccc1F	Exocytosis inh 104 | Granule exo CP1 inactive
COc1ccccc1-c1csc2ncnc(Sc3nnnn3C)c12	none
Cc1ccc(/C=C\c2nccc3c2[nH]c2ccccc23)cc1	Exocytosis inh 75 | Granule exo CP1 inactive
CC1CCN(c2nc(-c3ccccc3O)nc3ccccc23)CC1	Exocytosis inh 59 | Granule exo CP1 inactive
CC1=NN(c2cccc(C(=O)O)c2)C(=O)/C1=C\C=C\c1ccco1	none
CCN(CC)CCCN1C(=O)C(=O)/C(=C(/O)c2ccc3c(c2)OCCO3)C1c1ccco1 (configuration not stated)	none
CN(C)C(=O)CCc1ccc2c3c([nH]c2c1)[C@]1(C)[C@@H](C(=O)N2CCCCC2)C[C@H](CC(=O)NCc2ccco2)C(=O)N1CC3	none
Fc1cccc(CNc2ncnc3ccc(-c4ccc5c(c4)OCO5)cc23)c1	Exocytosis inh 65 | Granule exo CP1 inactive
COC(=O)C(C(=O)Nc1ccccc1C)C1CCCC1 (configuration not stated)	none
Nc1sccc1C(=O)c1ccc(Cl)cc1	Exocytosis inh 82 (no result: UPR XBP1 act, CHOP UPR activ, Mdm2-MdmX inh) | Granule exo CP1 inactive
CCc1ccc(NCc2ccc(OC)c(Cn3ccnc3)c2)cc1	Exocytosis inh 58 | Granule exo CP1 inactive
COc1cc2c3c(c1OC)C1(C=CC(=O)C=C1)CC3N(C(=O)CCC(=O)O)CC2 (configuration not stated)	none
Cc1ccc(NC(=O)Cn2ncn3c(cc4ccccc43)c2=O)cc1F	Exocytosis inh 106 | Granule exo CP1 inactive
CN(C)c1ccc(/C=N/NC(=O)CNC(=O)c2ccc3c(c2)OCCO3)cc1	none
S=C1SCN(Cc2cccnc2)CN1Cc1ccccc1	none
CC(=O)CCc1oc2c([N+](=O)[O-])cccc2c1-c1ccc(C)o1	Exocytosis inh 72 | Granule exo CP1 inactive
COc1ccc(OC)c(-c2csc(NC(=O)c3ccc(F)cc3)n2)c1	Exocytosis inh 80 | Granule exo CP1 inactive
O=C(NC(c1ccc(Cl)cc1)c1cc(Cl)c2cccnc2c1O)c1cccnc1 (configuration not stated)	none (no result: UPR XBP1 act, CHOP UPR activ, Mdm2-MdmX inh)
CN(C)c1ccc(C(C(=O)NCc2ccccc2)N(Cc2ccco2)C(=O)c2snc(C(N)=O)c2N)cc1 (configuration not stated)	Exocytosis inh 99 (no result: UPR XBP1 act, CHOP UPR activ, Mdm2-MdmX inh) | Granule exo CP1 inactive
COc1ccc(CC(=O)NCC2CCCN(Cc3ccc(F)c(OC)c3)C2)cc1 (configuration not stated)	Exocytosis inh 59 | Granule exo CP1 inactive
COC(=O)N/N=C(\C)c1ccc2ccccc2c1OC(F)F	none
O=C(c1cc(C2CC2)on1)N1CCCC(N2CCN(c3cccc(C(F)(F)F)c3)CC2)C1 (configuration not stated)	none
CC1CCCN(CCOc2cccc(Oc3ccccc3)c2)C1 (configuration not stated)	Exocytosis inh 60 | Granule exo CP1 inactive
